Reference: the EternaBench riboswitch data

Tested on: MS2 coat protein
Test: apparent Kd, MS2 coat protein; higher = weaker binding; RNA-MaP array; FMN 200 µM where present
How it was run: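 Green signal from SNAP-549-labelled MS2 coat protein was normalised to red-channel RNA signal and to the median Fmax of control clusters. The protein was titrated from 0.7 or 1.5 nM, doubling to 3 µM, without and then with constant ligand, over designs transcribed by stalled E. coli RNA polymerase on Illumina sequencing-chip clusters, in 100 mM Tris-HCl pH 7.5, 80 mM KCl, 4 mM MgCl2, BSA, DTT, yeast tRNA and Tween-20. The apparent Kd is the median of filtered per-cluster binding-curve fits.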

[1] = designed as: OFF switch for flavin mononucleotide, no ligand
[2] = ligand present: flavin mononucleotide, designed as: OFF switch for flavin mononucleotide
[3] = designed as: ON switch for flavin mononucleotide, no ligand
[4] = ligand present: flavin mononucleotide, designed as: ON switch for flavin mononucleotide

Row | Sequence | apparent Kd [1] [nM] | apparent Kd [2] [nM] | apparent Kd [3] [nM] | apparent Kd [4] [nM]
1 | ACCGGGUGUCACGUAUUACCGACAUGAGGAUCACCCAUGUAGGAGGAUAUGCAGACCGAAAUAAAGCAGAAGGCCUACGUUCUC | 10.6 | 46.6 | – | –
2 | AGAUACUACGAGAAGGACAUGAGGAUCACCCAUGUAACCAGUAUCUGGAAUGUAGGAUAUCGUAGUAUCAGGAUCGUGAGAUCA | 9.91 | 32.9 | – | –
3 | UAUAUAUAAUAUAUUAACAUGAGGAUCACCCAUGUCGCUAGACAGGAUAUAUUUAAUAUUAUAAAGUAGAAGGGUCAUAUAAUU | – | – | 50.5 | 64.8
4 | AUCCUACAUGAGGAUCACCCAUGUGACGCCUCGAUAGGAUAUGCGUGUGCCUUGGCGCAUGCAGAAGGAUUGUUGC | – | – | 149 | 195
5 | UAGAUGGCUCAGGAUAUUUGCCAACUAACUCGCGAAGAAGGGAGCACAUGAGGAUCACCCAUGUGAUCGAACGG | 18.8 | 45.6 | – | –
6 | UGCAUGCUAGGAUAUACGGGACAUUAGGGUUCGUUGUAUGGACAUGAGGAUCACCCAUGUAGAAGGAGCGUGCU | 27.4 | 112 | – | –
7 | GAGUACUGAGGAUAUACAUGAGGAUCACCCAUGUGUUCCAACUAGGAAUCUAGAAUAUGUAGAAGGCAGUACUG | 223 | 211 | – | –
8 | AAGAAGCUCACAGGAUAUCAGUAUAUGCGAUCACACGUAUUAAUGAACUGCUGAGAAGGGUGAGACAUGAGGAUCACCCAUGUA | – | – | 446 | 238
9 | GGUUGACAAAGUCAACCAUAACGAACAUGAGGAUCACCCAUGUAGGAUAUGCUACUCAAAGAGUAGCAGAAGGACAUGUGUCUU | 32.6 | 161 | – | –
10 | AUUAUUAAAGUGAGGAUAUCUAGAGCUUCGGCUCUAGAGAAGGCACAUGAGGAUCACCCAUGUCUCAAUUAUUA | 18.5 | 59.4 | – | –
11 | GGUAGGUUCACAGGAUAUGCUAUCCUUUGGGUAGCAGAAGGGUGAUAACAUGAGGAUCACCCAUGUCCUACCGGGCGUGAGCCC | – | – | 1120 | 113
12 | CCCUCACAUGAGGAUCACCCAUGUCAGGAUAUCCAGCCCUACUAUAAAGCGUCUGGCGGGAGAAGGGACAGGAU | 20.9 | 28.5 | – | –
13 | GAGGAGUCAGGAUAUCGGGAAAGGUUGAGGAAGAGAAGAAGCGAGAAGGGACAUGAGGAUCACCCAUGUAGAAG | 52.4 | 47 | – | –
14 | GCCAUCGUAUGAGGAUAUGGCACCGAAACGGUGCCAGAAGGCAUGUCAAUUGACAUGAGGAUCACCCAUGUAUUAUCGAUGGCA | – | – | 857 | 89
15 | UGGUUGGGAGGAUAUCCAAUAUAUGACAUGAGGAUCACCCAUGUUUCCACUCGUACCUCCGGAGAAGGCCCUUCCC | 21.7 | 20.7 | – | –
16 | GGAAAACAUGAGGAUCACCCAUGUGAGGAUAUCGAUGUCCAACCACCCGUGCGGGACUCGAGAAGGCACUUGGA | 53.4 | 146 | – | –
17 | GUCAAGUGAGGAUAUGAUUGUACAACAGACUAGCGUCUGCAUCAGAAGGCACAUGAGGAUCACCCAUGUUUGUC | 19.6 | 16.2 | – | –
18 | ACUAGAUGAGGAUAUGCAUAUUUUCGUGUUCUUCUAGAUUAACAUGAGGAUCACCCAUGUAGAAGGCGUCAUUA | 16.5 | 20.3 | – | –
19 | AACAUGAGGAUCACCCAUGUCCCACCAGAAGGCUGGCGGCCACGGUAACGGCCGUGGCAAAUAACAGAGGAUAUGGUGAAUGCA | – | – | 66.3 | 17.9
20 | CGUAGGAUCCAGAAGGCAUGAAACAUGAGGAUCACCCAUGUAAAAGACAUGAGGAUAUGGAUCCUACGAAAAGUGCGAAAGCAC | – | – | 3.69 | 3.4
21 | UUAAGGGACUGAGGAUAUACAUGAAUUAUUUUUGUAGAAGGCAGAUUGUUAGUUUAUUCACUAUACAUGAGGAUCACCCAUGUU | 27.4 | 20.1 | – | –
22 | UUCGUGCAGCUUUGCUGUACGCGUACAUGAGGAUCACCCAUGUAGGAUAUGGUAGGCAAAGCUUACUAGAAGGAUAUAGUGAUU | 9.34 | 9.4 | – | –
23 | UGUGUGUGGCAGGAUAUGCCGGUCGUUGGACGGGUAGAAGGGUCUACAUGAGGAUCACCCAUGUGGCCGGUUGG | 18.4 | 20.2 | – | –
24 | CCGAUUAGCACAGGAUAUGGGAAUUCGUAGUUUCCAGAAGGGUGAGCCAAUACAUGAGGAUCACCCAUGUGCGGUAGGUCGGGA | – | – | 30.5 | 80

Row | Sequence | apparent Kd [1] [nM] | apparent Kd [2] [nM] | apparent Kd [3] [nM] | apparent Kd [4] [nM]
25 | AUUUUAUAAUAGAAGGAGGACUUCAUGAGGAUCACCCAUGUGUUGGUACUUAGGAUAUGUAAUAACAUGAGGAUCACCCAUGUC | – | – | 55.9 | 49.8
26 | GGUCGUCAAGUCAGGAUAUCGUAUAGUAGAUGUAACGAGAAGGGACAUGAGGAUCACCCAUGUCGUCUCAUCAG | 18.9 | 25.8 | – | –
27 | GUAGCAUGCAGGCAGGAUAUUCAUAUUAAAACAUGAGGAUCACCCAUGUAGGCCAAAAGGCCUUGGGAGAAGGGCCACAUGCUAC | – | – | 636 | 45.7
28 | GACUUCUCUGAGGAUAUUGCAUCAUACGAUUUAUAAGAAGGCAGAACAUGAGGAUCACCCAUGUGGGUUUCUAG | 59 | 108 | – | –
29 | CAUGUCCUCACAGGAUAUGCACCACUUUGUGGUGCAGAAGGGUGGAUACAUGAGGAUCACCCAUGUGGACAUGAUAUAUUUAAU | – | – | 608 | 57.2
30 | UAUUUUAACUAAGGAUAUCUGUAUUAUGUAGAAACAUGAGGAUCACCCAUGUUCUUGAUAUUAUAGGAGAAGGUAGAUGAAUAA | – | – | 6.6 | 5.72
31 | GCGUAACAUGAGGAUCACCCAUGUGCCCGAGAAUUCGGGCCGAGAAGGGUGACCGGUCGUAUGGCACAGGAUAUCGACGUUGUG | – | – | 30.6 | 13.4
32 | GUUUACGUGGAAGGAUAUACAUUUGACAUCCUGAUGCGCGCAAUACCCACAUGAGGAUCACCCAUGUAGAAGGUCUGCGAAAGA | 14.7 | 18.4 | – | –
33 | CGAUGUUAUGUCAGGAUAUGCGUUGCGAAAGCGAUGCAGAAGGGACAUGAGGAUCACCCAUGUCCUAACCAUCG | 12.3 | 22.6 | – | –
34 | AGUGAUUGCUGUGUCAGUUCACAUGAGGAUCACCCAUGUAGCUAGGAUAUCCGCAGUUACUGCUAGGAGAAGGAGCAAGGUGGC | 8.6 | 12.1 | – | –
35 | AAAAAGUGAGGAUAUGCGCUGUCCUGUAGACACGAGCAGUCGUAGAAGGCACAUGAGGAUCACCCAUGUUUAAA | 27.6 | 20.2 | – | –
36 | ACUAUACGAGGAUAUACUGACGGGCCUCAGGCGUCCAUGAGACAUGAGGAUCACCCAUGUAGAAGGCGUAUACU | 174 | 52 | – | –
37 | ACGUUAAAAGGAUAUACAUGAGGAUCACCCAUGUUGUUCGAACCGGUAAACCCUCUAUGUAGAAGGUUUGGCGC | 16 | 17.9 | – | –
38 | AAAAAACAUGAGGAUCACCCAUGUAAAAAAAUCGCAGGAUAUAGGGUCGCGAAAGCGACCCUAGAAGGGCGAUCCU | – | – | 260 | 87.7
39 | AAGCUCGUGUGAGGAUAUGCCGCCGUUUCGGCUGCAGAAGGUGCUACGUUACAUGAGGAUCACCCAUGUCUCUGUUGUUUCGUG | – | – | 23 | 22.3
40 | AUCUUGUAAGGAUAUCUUACAAGUGACUUCGGUCACAGUUAAGAGAAGGUACAUGAGGAUCACCCAUGUAUAAC | 26.4 | 23 | – | –
41 | UUGGACGUCGUAGGAUAUGUAGGAUAUUCCUACAUGAGGAUCACCCAUGUGGACAUGGAAGAAGGACAGAAGGACGAUGUCCAU | – | – | 63.7 | 4.7
42 | ACUGUCCGAGAGAAGGGAACAUGAGGAUCACCCAUGUUACCUCACCCGGUGACGGAACUCCAAGUUCAGGAUAUCUCGAGCGGU | 7.09 | 12.6 | – | –
43 | CUGCCGUAGGAGAAGGACGGCGGGUUAUUUUUGUACAUGAGGAUCACCCAUGUAGGAUAUCCUACGUCAGGCAACCUACUACAG | 7.26 | 10.2 | – | –
44 | AUAUCAUACCAAGGAUAUUUAAGAUUUGUGUAGACAUGAGGAUCACCCAUGUGGCGUUAGUCACGGGAGAAGGUGGUAUGAUAU | – | – | 978 | 205
45 | AGCAUGCUAGGAUAUACGGGACAUUAGGGUUUGUCGUGUGGACAUGAGGAUCACCCAUGUAGAAGGAGCGUGCA | 54.4 | 228 | – | –
46 | GGAAAUCGUGUAGGAUAUGCAUGGCGAAGCUACGCAGAAGGACAUGAGGAUCACCCAUGUUAUAGCGUCCGAGAAAGGAUGCAA | 11 | 67.4 | – | –
47 | CGUGACUCAGGAUAUCUAUAGUAUCACAUGAGGAUCACCCAUGUCCAGCGAAAGCUGGAGGGAGAAGGGAGUCACG | 266 | 53.9 | – | –
48 | UUAAAUCAUGUAGGAUAUGCAUGGCGAAGCUACGCAGAAGGACAUGAGGAUCACCCAUGUCUCUCCGUCUGCGUACAGACGGAG | 24.6 | 155 | – | –
